Compound activity deposited in PubChem by The Scripps Research Institute Molecular Screening Center.
A selection: hits, their analogues and other compounds. The true share with any hit is near 3.6%.
IMP-1 inhibitor: inhibitors of Pseudomonas aeruginosa IMP-1 metallo-beta-lactamase; inhibition, % at 5.6 µM; actives 0.45% (n = 290,000); purified IMP-1, nitrocefin hydrolysis, epi-absorbance fluorescence;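 active means inhibition above the mean plus 3 SD of all compounds in the same screening run, cut at about 4.5% in these data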;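 further: 0% = IMP-1 with DMSO and 100% = DMSO wells lacking enzyme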
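Test system: recombinant IMP-1 enzyme, purified / Medium: HEPES buffer pH 7.1 with ZnSO4 and Brij 35 / Doses: single dose, 5.6 µM / Times: 25 °C, 15 min preincubation, 25 min reaction / Detection: Epi-absorbance via hydrolysed-nitrocefin quenching of white-plate fluorescence, 480/530 nm, EDTA stop / Evaluation: percent inhibition from optical density relative to buffer-blank wells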
pPAFAH inh: inhibitors of human plasma PAF acetylhydrolase (pPAFAH); Q13093; AID 463082; inhibition, % at 3.39 µM; recombinant pPAFAH, FP-rhodamine probe fluorescence polarization; actives 1.5% (n = 330,000);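 active means inhibition above the mean inhibition across the screen plus 3 SD, cut at about 25% in these data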;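 further: inhibitors block binding of the rhodamine activity-based probe so polarization drops; 0% = enzyme with DMSO and 100% = wells lacking pPAFAH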
Target sequence (Q13093 whole entry, looked up): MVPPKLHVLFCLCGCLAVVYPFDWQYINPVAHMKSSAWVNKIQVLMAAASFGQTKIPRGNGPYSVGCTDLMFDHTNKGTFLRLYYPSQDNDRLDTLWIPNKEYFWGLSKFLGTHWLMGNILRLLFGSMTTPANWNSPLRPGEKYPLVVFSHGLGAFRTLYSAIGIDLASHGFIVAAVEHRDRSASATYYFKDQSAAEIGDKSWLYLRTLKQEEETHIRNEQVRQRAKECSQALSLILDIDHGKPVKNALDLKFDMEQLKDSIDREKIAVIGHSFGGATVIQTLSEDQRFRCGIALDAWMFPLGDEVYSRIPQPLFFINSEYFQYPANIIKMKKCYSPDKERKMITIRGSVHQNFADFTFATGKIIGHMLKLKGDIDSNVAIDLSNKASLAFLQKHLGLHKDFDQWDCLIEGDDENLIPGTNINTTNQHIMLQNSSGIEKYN
PAFAH1B3 FP inh: PAFAH1B3 (human) inhibition. recombinant PAFAH1B3, FP-rhodamine probe, fluorescence polarization. actives 0.28% (n = 340,000). inhibition, % at 3.39 µM. Q15102. AID 492972;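 active means inhibition above the screen-wide average of all tested compounds plus 3 SD, cut at about 25% in these data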;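 further: 0% = enzyme with DMSO only and 100% = wells lacking PAFAH1B3 protein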
VIM-2 inh: blocks Pseudomonas aeruginosa VIM-2 metallo-beta-lactamase; purified VIM-2, nitrocefin hydrolysis, epi-absorbance fluorescence; inhibition, % at 5.6 µM; actives 0.89% (n = 290,000);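 active means inhibition above the mean of all tested compounds plus 3 SD, cutoff set per screening run, cut at about 7.5% in these data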;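 further: red hydrolysis product quenches plate fluorescence so inhibitors raise well fluorescence; 0% = enzyme with DMSO and 100% = DMSO without enzyme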
PAFAH1B2 FP inh: inhibitors of human PAFAH1B2 | P68402 | recombinant PAFAH1B2, FP-rhodamine activity probe, fluorescence polarization | inhibition, % at 3.39 µM | actives 1.2% (n = 340,000);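 active means inhibition above the mean of all tested compounds plus 3 SD, cut at about 24% in these data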;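 further: 0% = enzyme with DMSO and 100% = wells lacking PAFAH1B2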
Target sequence (P68402 whole entry, looked up): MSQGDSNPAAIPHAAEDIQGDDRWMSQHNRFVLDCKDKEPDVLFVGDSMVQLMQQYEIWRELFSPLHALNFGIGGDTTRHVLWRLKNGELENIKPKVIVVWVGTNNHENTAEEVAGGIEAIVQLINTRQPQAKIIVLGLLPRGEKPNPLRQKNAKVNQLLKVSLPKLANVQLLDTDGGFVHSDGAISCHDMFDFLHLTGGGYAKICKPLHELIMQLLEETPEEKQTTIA
PAFAH2 inh: inhibitors of human PAFAH2; Q99487; recombinant PAFAH2, FP-rhodamine activity probe, fluorescence polarization; inhibition, % at 3.39 µM; actives 0.99% (n = 340,000);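 active means inhibition above the mean over all tested compounds plus 3 SD, cut at about 30% in these data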;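 further: inhibitors block probe labeling of enzyme so polarization drops; 0% = enzyme with DMSO and 100% = wells lacking PAFAH2 protein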
PAFAH2 FP conf: PAFAH2 (human) inhibition, confirmed; recombinant PAFAH2, FP-rhodamine activity probe, fluorescence polarization; AID 493030; inhibition, % at 3.39 µM; actives 65% (n = 2,300); shares compounds with PAFAH2 inh;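 active means mean inhibition over three repeats above a set limit taken from the earlier primary screen, cut at about 30% in these data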;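 further: inhibitor blocks binding of rhodamine activity probe so polarization falls; 0% = enzyme with DMSO and 100% = wells lacking PAFAH2 protein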
The depositor's hits bear a star.

`CSc1ncccc1C(=O)Nc1cccc(S(=O)(=O)N2CCCCCC2)c1` gave pPAFAH inh -7.6, PAFAH1B3 FP inh 6.7, PAFAH1B2 FP inh 3.9 and PAFAH2 inh 16.5.
COc1ccc(S(=O)(=O)N2CCCCC2)cc1NC(=O)c1cnc(C)cn1 was read as pPAFAH inh 3.4, PAFAH1B3 FP inh 5.1, PAFAH1B2 FP inh 0.8 and PAFAH2 inh 2.7.
Cc1occc1C(=O)OCC(=O)Nc1ccc(F)cc1 was read as IMP-1 inhibitor -0.7, pPAFAH inh 7.1, PAFAH1B3 FP inh 4.7, VIM-2 inh -2.9, PAFAH1B2 FP inh 0.8, PAFAH2 inh 72.7* and PAFAH2 FP conf 61.8*.
`N#CCC(=O)Nc1ccc(C(=O)OCC(=O)NCCCc2ccccc2)cc1` gave IMP-1 inhibitor -2.8, pPAFAH inh 9.5, PAFAH1B3 FP inh 0.3, VIM-2 inh -3.6, PAFAH1B2 FP inh 1.2, PAFAH2 inh 38.0* and PAFAH2 FP conf 30.0*.
Screening C=CCOc1ccc(/C=C/C(=O)OCC(=O)NCc2cccs2)cc1 returned pPAFAH inh 4.4, PAFAH1B3 FP inh -1.5, PAFAH1B2 FP inh -2.1, PAFAH2 inh 38.1* and PAFAH2 FP conf 41.0*.
COc1cc(NC(=O)COC(=O)C2CC2)c(C)cc1[N+](=O)[O-] was read as IMP-1 inhibitor 0.2, pPAFAH inh -0.8, PAFAH1B3 FP inh 4.8, VIM-2 inh -0.7, PAFAH1B2 FP inh -1.7, PAFAH2 inh 45.5* and PAFAH2 FP conf 28.0.
`N=C1C(c2nc(-c3ccc(Cl)cc3)cs2)=C(O)CN1CCCN1CCOCC1` gave IMP-1 inhibitor -2.5, pPAFAH inh 20.4, PAFAH1B3 FP inh 4.6, VIM-2 inh 13.9*, PAFAH1B2 FP inh 2.9, PAFAH2 inh 30.1* and PAFAH2 FP conf 30.3*.
`Cc1ccc(S(=O)(=O)N2CCN(C(=O)Cn3c(=O)oc4ccccc43)CC2)c(C)c1` gave pPAFAH inh 1.2, PAFAH1B3 FP inh 1.6, PAFAH1B2 FP inh 4.3 and PAFAH2 inh -1.4.
Screening O=C(CN1C(=O)S/C(=C\c2ccccc2)C1=O)Nc1cc([N+](=O)[O-])ccc1O returned IMP-1 inhibitor -1.9, pPAFAH inh 24.0, PAFAH1B3 FP inh 14.7, VIM-2 inh -0.2, PAFAH1B2 FP inh 15.7, PAFAH2 inh 57.0* and PAFAH2 FP conf 42.7*.
Screening COc1cc(/C=C/C(=O)OCC(=O)NCc2ccco2)ccc1OC(F)F returned IMP-1 inhibitor -2.2, pPAFAH inh 7.5, PAFAH1B3 FP inh 6.6, VIM-2 inh -2.4, PAFAH1B2 FP inh 5.3, PAFAH2 inh 39.4* and PAFAH2 FP conf 28.0.
`CC(=O)c1c(C)[nH]c(C(=O)OCC(=O)Nc2ccc3c(c2)OCCO3)c1C` gave pPAFAH inh 0.3, PAFAH1B3 FP inh 4.8, PAFAH1B2 FP inh 4.2, PAFAH2 inh 35.0* and PAFAH2 FP conf 20.1.
CCCOc1ccccc1/C=C(\C#N)C(=O)Nc1cccc(C)n1 was read as IMP-1 inhibitor -3.7, pPAFAH inh 3.0, PAFAH1B3 FP inh 8.8, VIM-2 inh -3.0, PAFAH1B2 FP inh 2.1, PAFAH2 inh 57.6* and PAFAH2 FP conf 51.9*.
CCOC(=O)c1ccc(N/C(=N\S(=O)(=O)c2ccccc2C)c2ccccc2)cc1 was read as IMP-1 inhibitor -1.6, pPAFAH inh 3.4, PAFAH1B3 FP inh -6.3, VIM-2 inh -7.5, PAFAH1B2 FP inh -3.1 and PAFAH2 inh 10.5.
`Cn1c(=O)c2nc(Cl)c(-c3ccccc3)nc2n(C)c1=O` gave IMP-1 inhibitor -1.9, pPAFAH inh -3.0, PAFAH1B3 FP inh 2.4, VIM-2 inh -0.8, PAFAH1B2 FP inh -1.2, PAFAH2 inh 33.4* and PAFAH2 FP conf 38.4*.
For O=C(CCNC(=O)N1CC(=O)Nc2ccccc21)Nc1ccc(Br)cc1F the results were IMP-1 inhibitor -2.9, pPAFAH inh 3.4, PAFAH1B3 FP inh 4.2, VIM-2 inh -0.9, PAFAH1B2 FP inh 4.4 and PAFAH2 inh -7.3.
For CCC(C)NC(=O)C1(N2C(=O)c3ccccc3C2=O)CCCC1 (configuration not stated) the results were PAFAH1B3 FP inh 7.3, PAFAH1B2 FP inh 0.1 and PAFAH2 inh 0.5.
`CCOc1cc(C(=O)OCC(=O)Nc2c(C)cccc2C)ccc1OCC(=O)N1CCOCC1` gave IMP-1 inhibitor -3.8, pPAFAH inh 12.5, PAFAH1B3 FP inh 1.9, VIM-2 inh -2.1, PAFAH1B2 FP inh 1.1, PAFAH2 inh 50.5* and PAFAH2 FP conf 67.7*.
Screening CCN(CC)c1ccc(/C=N/NS(=O)(=O)c2ccc(C)c([N+](=O)[O-])c2)cc1 returned IMP-1 inhibitor -4.0, pPAFAH inh 4.3, PAFAH1B3 FP inh 5.5, VIM-2 inh -1.1, PAFAH1B2 FP inh 3.9 and PAFAH2 inh 5.8.
COc1cccc(/C=C/C(=O)OCC(=O)NCc2ccco2)c1OC was read as IMP-1 inhibitor -2.7, pPAFAH inh 9.5, PAFAH1B3 FP inh 7.1, VIM-2 inh -4.7, PAFAH1B2 FP inh 0.3, PAFAH2 inh 65.6* and PAFAH2 FP conf 53.2*.
For COc1cccc(NC(=O)COC(=O)c2c(F)cccc2Cl)c1 the results were IMP-1 inhibitor 0.5, pPAFAH inh 5.9, PAFAH1B3 FP inh 3.7, VIM-2 inh -0.2, PAFAH1B2 FP inh 3.8, PAFAH2 inh 60.9* and PAFAH2 FP conf 58.5*.
For CC(=O)c1cnc(N(C)C)s1 the results were IMP-1 inhibitor -0.4, pPAFAH inh -2.1, PAFAH1B3 FP inh 7.2, VIM-2 inh -2.6, PAFAH1B2 FP inh 5.0 and PAFAH2 inh 9.0.
Screening CC1Sc2ccc(S(=O)(=O)CCC(=O)N3CCN(c4cccc(Cl)c4)CC3)cc2NC1=O (configuration not stated) returned IMP-1 inhibitor -2.7, pPAFAH inh 13.1, PAFAH1B3 FP inh 1.3, VIM-2 inh 0.0, PAFAH1B2 FP inh 0.7 and PAFAH2 inh 8.3.
O=C(Nc1ccc(C(=O)OC2CCCCC2)cc1)c1ccncc1 was read as IMP-1 inhibitor 1.5, pPAFAH inh -3.7, PAFAH1B3 FP inh 5.0, VIM-2 inh 0.3, PAFAH1B2 FP inh -0.6 and PAFAH2 inh -10.1.
`O=C(COC(=O)c1ccc(Cl)nc1)Nc1ncc(Cl)cc1Cl` gave IMP-1 inhibitor -1.8, pPAFAH inh 1.9, PAFAH1B3 FP inh 8.9, VIM-2 inh -0.5, PAFAH1B2 FP inh 2.0 and PAFAH2 inh 5.9.
CC(C)n1nc(C(=O)Nc2nnc(SCc3c(Cl)cccc3Cl)s2)c2ccccc2c1=O was read as IMP-1 inhibitor -4.4, pPAFAH inh 0.6, PAFAH1B3 FP inh -7.1, VIM-2 inh -7.1, PAFAH1B2 FP inh -1.1, PAFAH2 inh 40.0* and PAFAH2 FP conf 65.9*.
For Cc1ccc(C(=O)ONc2ccc(N=O)cc2)cc1 the results were IMP-1 inhibitor -1.2, pPAFAH inh 10.3, PAFAH1B3 FP inh -4.5, VIM-2 inh 1.3, PAFAH1B2 FP inh -0.5, PAFAH2 inh 57.3* and PAFAH2 FP conf 51.5*.
`O=C(COC(=O)c1cccc(S(=O)(=O)N2CCCCCC2)c1)Nc1ccccc1` gave PAFAH1B3 FP inh 4.6, PAFAH1B2 FP inh -0.8, PAFAH2 inh 65.6* and PAFAH2 FP conf 60.5*.
